STEP inh – inhibitors of human striatal-enriched phosphatase STEP. recombinant STEP, OMFP fluorogenic substrate, fluorescence. actives 0.25% (n = 360,000). inhibition, % at 20 µM. AID 588621;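 active = inhibition at 20 µM, scaled per plate between control wells, above about 37%, limit read from the data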;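 also: 0% = DMSO with enzyme and substrate and 100% = substrate only without enzyme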
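Assay system: isolated STEP enzyme. Buffer or medium: pH 6.0 Bis-Tris with DTT and Tween 20. Also added: fluorogenic phosphatase substrate OMFP at 25 µM final. Dosing: 20 µM, 1% DMSO. Timing: 20 min reaction, room temperature, in the dark. Measured by: fluorescence intensity, excitation 480 nm, emission 540 nm. Evaluation: normalized % inhibition.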
NadD block – blocks S. aureus nicotinate mononucleotide adenylyltransferase; purified NadD enzyme, colorimetric absorbance read-out; inhibition, % at 20 µM; actives 0.78% (n = 360,000); in the data active = inhibition above about 26%
LMPTP inh – LMPTP (human) inhibition. recombinant LMPTP-A, OMFP fluorogenic substrate, fluorescence intensity. inhibition, % at 20 µM. actives 0.22% (n = 360,000);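 active = compounds that cut the enzyme signal by at least half of the control window in the single-dose screen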;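 also: plate controls were DMSO wells with enzyme plus substrate for no effect and substrate without enzyme for full effect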
Target sequence (P24666 whole entry, looked up): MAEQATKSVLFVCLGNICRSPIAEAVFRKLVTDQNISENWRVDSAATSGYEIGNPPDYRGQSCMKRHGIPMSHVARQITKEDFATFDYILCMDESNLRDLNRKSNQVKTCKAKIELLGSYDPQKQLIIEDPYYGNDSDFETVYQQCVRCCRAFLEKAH
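Test system – LMPTP-A phosphatase enzyme · Quantity – 0.625 nM LMPTP-A final · Reagent – OMFP substrate, 400 µM final · Dosing – one test concentration per compound, 20 µM, with 3% DMSO overall · Timing – 50 min enzyme reaction at room temperature, protected from light · Detection – fluorescence intensity · Controls – substrate-only low control, DMSO enzyme-plus-substrate high control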
Scp1 inh – inhibitors of human Scp-1 phosphatase. actives 0.88% (n = 340,000). Q9GZU7. Recombinant Scp1, phosphopeptide, malachite green phosphate absorbance. AID 493091. inhibition, % at 20 µM;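 active = inhibition above about 50% at 20 µM, limit read from the data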;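 also: plate controls were DMSO wells with enzyme for no effect and wells lacking enzyme for full effect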
Target sequence (Q9GZU7 76-261 limits assumed): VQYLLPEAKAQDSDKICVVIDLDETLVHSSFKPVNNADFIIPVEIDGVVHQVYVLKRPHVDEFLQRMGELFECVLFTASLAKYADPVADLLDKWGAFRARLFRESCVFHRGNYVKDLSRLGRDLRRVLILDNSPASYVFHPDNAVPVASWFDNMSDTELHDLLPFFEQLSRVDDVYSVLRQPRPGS
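System: SCP-1 catalytic domain; Reagent: Phospho 17-mer peptide substrate; Doses: one concentration, 20 µM, with 1.0% DMSO; Incubation: 45 min room-temperature reaction, 5 min colour, 30 min stabiliser; Signal: Phosphate-binding colour reagent, absorbance read at 630 nm.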
SUMO1-SIM PPI – SUMO1-SIM interaction modulation; AID 602429; inhibition, % at 20 µM; actives 0.33% (n = 360,000); P63165; SUMO1 binding to a labelled peptide, TR-FRET, 1 h; in the data active = inhibition above about 37%
Target sequence (P63165 whole entry, looked up): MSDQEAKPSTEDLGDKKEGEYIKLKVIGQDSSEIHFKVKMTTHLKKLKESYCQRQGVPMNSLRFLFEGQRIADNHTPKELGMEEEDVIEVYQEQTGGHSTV
DNMT1 block – DNMT1 (human) enzyme inhibition; inhibition (reported as % activation of signal), % at 10 µM; P26358; DNMT1 molecular beacon, Hinp1I cleavage, fluorescence; AID 588458; actives 0.83% (n = 360,000); in the data active = inhibition above about 50%
Starred values were filed as active, the others as inactive. The list is not random: actives were taken first. Their share in the collection is about 2.3%.

O=C1C(c2ccnc3ccccc23)=C(O)c2ccccc21 was read as STEP inh 0.0, NadD block -1.5, LMPTP inh -0.3, Scp1 inh -5.2, SUMO1-SIM PPI 22.3 and DNMT1 block 51.6*.
`O=C(Cc1ccc(S(=O)(=O)N2CCCC2)s1)N1CCN(c2ccccc2)CC1` gave STEP inh 0.4, NadD block -3.7, LMPTP inh -0.9, Scp1 inh -0.3, SUMO1-SIM PPI 3.5 and DNMT1 block 3.9.
CCOc1ccccc1NC(=O)COC(=O)C1COc2ccccc2O1 (centres undefined) was read as STEP inh -3.7, NadD block -0.6, LMPTP inh -1.0, SUMO1-SIM PPI -1.7 and DNMT1 block 15.6.
CN1CCC(=NNC(=O)CN(c2ccc([N+](=O)[O-])cc2)S(=O)(=O)c2ccccc2)CC1 was read as STEP inh 0.8, NadD block -2.8, LMPTP inh -0.5, Scp1 inh -10.3, SUMO1-SIM PPI -18.4 and DNMT1 block -2.2.
CCOC1=C/C(=C/c2c(N)n3nc(-c4ccccc4)sc3nc2=O)C=CC1=O was read as STEP inh 0.2, NadD block 43.5*, LMPTP inh 1.3, Scp1 inh 7.3, SUMO1-SIM PPI 13.6 and DNMT1 block 0.0.
Screening CCCc1nn2c(=O)cc(COc3ccc(NC(=O)c4ccco4)cc3)nc2s1 returned STEP inh -1.3, NadD block 1.6, LMPTP inh -0.4, Scp1 inh -7.4, SUMO1-SIM PPI 66.0* and DNMT1 block -1.6.
CN1CCN(c2cc(N3CCN(C(=O)c4ccco4)CC3)c3c4c(onc24)-c2ccccc2C3=O)CC1 was read as STEP inh 4.4, NadD block 34.1*, LMPTP inh 8.4, Scp1 inh 5.8, SUMO1-SIM PPI 2.9 and DNMT1 block -21.2.
Screening Cc1cc(C)c(S(=O)(=O)/N=C2\C=C(NS(=O)(=O)c3ccccc3)C(=O)c3ccccc32)c(C)c1 returned STEP inh 1.9, NadD block 29.8*, LMPTP inh 1.9, Scp1 inh -9.8, SUMO1-SIM PPI -4.0 and DNMT1 block -27.9.
Screening O=C(O)CCCCCN1C(=O)/C(=C\c2ccc(-c3ccc(Cl)cc3)o2)SC1=S returned STEP inh 6.7, NadD block 7.6, LMPTP inh 78.8*, Scp1 inh 88.7*, SUMO1-SIM PPI 70.1* and DNMT1 block 14.4.
Screening O=S(=O)(O)c1ccc(O)c2cc(Nc3ccccc3)ccc12 returned STEP inh 99.4*, NadD block 67.9*, LMPTP inh 95.6*, Scp1 inh 95.8*, SUMO1-SIM PPI 120.2* and DNMT1 block 96.0*.
`Cc1ccc2c(c1C)-c1c(ccc(C)c1C)C(=O)C2=O` gave STEP inh 4.6, NadD block 0.2, LMPTP inh 7.6, Scp1 inh -16.2, SUMO1-SIM PPI 48.8* and DNMT1 block 95.3*.
CC[C@H]1OC(=O)[C@H](C)[C@@H](O[C@H]2C[C@@](C)(OC)[C@@H](O)[C@H](C)O2)[C@H](C)[C@@H](O[C@@H]2O[C@H](C)C[C@H](N(C)C)[C@H]2O)[C@](C)(O)C[C@@H](C)C(=O)[C@H](C)[C@@H](O)[C@]1(C)O was read as STEP inh 1.1, NadD block 25.5, LMPTP inh 74.9*, Scp1 inh 7.6, SUMO1-SIM PPI 14.2 and DNMT1 block 76.8*.
`COC(=O)c1ccc(CC2(C)C(=O)Nc3ccc(-c4cccc(C(F)(F)F)c4)cc32)o1` (centres undefined) gave STEP inh 0.6, NadD block -4.9, LMPTP inh 2.1, SUMO1-SIM PPI 1.9 and DNMT1 block 0.0.
For C/C(=N/Nc1ccc(C(=O)c2c(C)cc3ccccn23)cc1[N+](=O)[O-])c1ccc(O)cc1 the results were STEP inh 1.3, NadD block 31.6*, LMPTP inh 6.3, Scp1 inh 1.9, SUMO1-SIM PPI -18.1 and DNMT1 block -5.0.
CCCCn1c(SCC(=O)NNC(=O)c2ccccc2)n[nH]c1=O was read as STEP inh 2.9, NadD block -6.9, LMPTP inh -0.8, Scp1 inh -4.8, SUMO1-SIM PPI 0.1 and DNMT1 block 1.4.

Compound activity: PubChem BioAssay, Sanford-Burnham Center for Chemical Genomics
